Data from ChEMBL document CHEMBL4765328 (Eur J Med Chem, 2020).
Active and inactive are the calls of the source. No cut-off for these calls is given here.

Tests used:
[1] = system: HeLa; assay: Induction of apoptosis in human HeLa cells assessed as late apoptotic cells at 10 nM measured after 24 hrs by Annexin V-FITC/propidium iodide staining based flow cytometry (reference value: 6.07 %); assay type: functional
[2] = system: SEM cells; assay: Antiproliferative activity against human SEM cells assessed as inhibition of cell growth; assay type: functional, cell-based
Method in brief: (§1)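 Compounds from 10 mM DMSO stocks; final DMSO ≤0.25%. Growth inhibition of cancer cell lines read from dose-response curves; IC50 as mean ± SEM of at least three independent experiments.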

[3] = system: HeLa; assay: Induction of microtubule network depolymerization in human HeLa cells assessed as appearance of disorganised microtubules at 10 nM after 24 hrs by immunofluorescence staining based confocal microscopic analysis; assay type: cell-based
Method in brief: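 HeLa cells treated 24 h at 10, 50 or 100 nM. They were then fixed in cold 4% formaldehyde for 15 min and stained with anti-β-tubulin for 2 h at room temperature. Alexa 488 secondary and DAPI counterstain followed; imaged by confocal microscopy at 20X.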

[4] = system: HUVEC; assay: Antivascular activity against HUVEC assessed as effect on meshes area in preformed capillary like tube network at 10 nM incubated for 1 hr by imaging analysis; assay type: functional, cell-based; details: Homo sapiens
Method in brief: (§2)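 HUVECs used at passages 1–6 in M200 with low-serum growth supplement. 6 x 10^4 cells seeded on gelled Matrigel (37 °C, 30 min) and left 6 h to form tubes. Preformed networks then treated 1 h at 10 or 100 nM and photographed at five fields per well. Image analysis gave segment length, mesh area and number, covered area and branch points; three independent experiments.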

[5] = system: HeLa; assay: Antiproliferative activity against human HeLa cells assessed as inhibition of cell growth; assay type: functional, cell-based
Method in brief: (§3)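 Growth inhibition of cancer cell lines read from dose-response curves; IC50 as mean ± SEM of at least three independent experiments.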

[6] = Antitumor activity mouse E0771 cells implanted in C57BL/6 mouse assessed as reduction tumor mass at 5 mg/kg, ip administered every other day relative to control; assay type: functional, EO771; set-up: scale not given: the % may be the effect or the level left
Method in brief: (§4)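 Seven-week-old female C57BL/6 mice received 4 x 10^5 E0771 cells orthotopically in the mammary fat pad and were randomized once tumors were palpable. Dosing was ip every other day at 5 or 15 mg/kg, with DMSO vehicle in 100 µL. Caliper volume was V=(D×d²)/2, and tumor weight was taken at endpoint; n=5/group. Analysis used two-way ANOVA with Bonferroni.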

[7] = system: HeLa; assay: Downregulation of MAD-2 expression in human HeLa cells at 10 nM after 48 hrs by Western blot analysis; assay type: functional, cell-based
Method in brief: (§5)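 HeLa cells treated 24 or 48 h, then washed in cold PBS and lysed in 0.1% Triton X-100/RNase A at 0 °C. Lysates were cleared at 15,000 x g. 10 µg protein was run on SDS-PAGE and blotted to PVDF, blocked in 5% BSA, and probed 2 h at room temperature with primary antibodies. HRP secondary and ECL detection followed; β-actin reprobe served as loading control.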

[8] = system: HUVEC; assay: Antivascular activity against HUVEC assessed as inhibition of capillary like tube formation at 10 nM incubated for 1 hr by matrigel based assay; assay type: functional, cell-based; details: Homo sapiens; method in brief: as §2
[9] = system: HL-60; assay: Antiproliferative activity against human HL-60 cells assessed as inhibition of cell growth; assay type: functional, cell-based; method in brief: as §3
[10] = system: EO771; assay: Antitumor activity against mouse E0771 cells implanted in ip dosed C57BL/6 mouse assessed as reduction tumor growth administered every other day; assay type: functional, organism-based; details: dose 5-15 mg/kg; method in brief: as §4
[11] = system: Daoy; assay: Antiproliferative activity against human Daoy cells assessed as inhibition of cell growth; assay type: functional, cell-based; method in brief: as §1
[12] = Cytotoxicity against normal human astrocytes assessed as inhibition of cell growth; assay type: cell-based, Astrocyte
[13] = system: HeLa; assay: Induction of apoptosis in human HeLa cells assessed as increase in PARP cleavage at 10 nM after 24 hrs by Western blot analysis; assay type: functional, cell-based; method in brief: as §5
[14] = species: Bos taurus; assay: Inhibition of [3H]colchicine binding to bovine brain tubulin at 0.5 uM relative to control; assay type: tissue-based
Method in brief: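 [3H]colchicine binding to purified tubulin, with tubulin at 0.5 µM and colchicine at 5 µM. Compounds tested at 5 and 0.5 µM. CA-4 was run in contemporaneous experiments for comparison.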

[15] = system: HeLa; assay: Induction of apoptosis in human HeLa cells assessed as viable cells at 10 nM measured after 48 hrs by Annexin V-FITC/propidium iodide staining based flow cytometry (reference value: 89.57 %); assay type: functional; details: read-out: Activity
[16] = system: Daoy; assay: Potency index, ratio of CA-4 IC50 to compound IC50 for human Daoy cells assessed as inhibition of cell growth; assay type: functional
[17] = Cytotoxicity against PHA-stimulated human PBL assessed as inhibition of cell growth; assay type: cell-based; details: PHA-stimulated peripheral blood lymphocytes (PBL)
Method in brief: (§6)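 Peripheral blood lymphocytes from healthy donors, tested either unstimulated or stimulated with PHA; DMSO ≤0.25% final. Values are mean ± SEM of three separate experiments.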

[18] = system: HeLa; assay: Induction of cell cycle arrest at G2/M phase in human HeLa cells assessed as increase in cyclin B1 expression after 24 to 48 hrs by Western blot analysis; assay type: functional, cell-based; details: dose 10-50 nM, time 24-48 hrs; method in brief: as §5
[19] = system: HUVEC; assay: Antivascular activity against HUVEC assessed as inhibition of capillary like tube formation at 100 nM incubated for 1 hr by matrigel based assay; assay type: functional, cell-based; details: Homo sapiens; method in brief: as §2
[20] = system: HeLa; assay: Downregulation of BubR1 expression in human HeLa cells at 10 nM after 48 hrs by Western blot analysis; assay type: functional, cell-based; method in brief: as §5
[21] = Inhibition of bovine brain tubulin polymerisation preincubated with compound followed by GTP addition and measured after 20 mins by turbidimetry based spectrophotometric method; assay type: tissue-based, Bos taurus
Method in brief: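 Bovine brain tubulin (10 µM) in glutamate buffer, preincubated with varying compound concentrations at 30 °C, then cooled to 0 °C. GTP added to 0.4 mM final, then warmed to 30 °C in a recording spectrophotometer. Assembly followed by turbidity at 350 nm.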

[22] = system: HeLa; assay: Induction of apoptosis in human HeLa cells assessed as reduction in mcl-1 protein expression at 10 nM after 24 hrs by Western blot analysis; assay type: functional, cell-based
[23] = system: HeLa; assay: Induction of apoptosis in human HeLa cells assessed as increase in PARP cleavage at 10 nM after 48 hrs by Western blot analysis; assay type: functional, cell-based; method in brief: as §5
[24] = system: HeLa; assay: Induction of apoptosis in human HeLa cells assessed as late apoptotic cells at 10 nM measured after 48 hrs by Annexin V-FITC/propidium iodide staining based flow cytometry (reference value: 6.07 %); assay type: functional
[25] = system: HeLa; assay: Induction of mitochondrial membrane potential loss in human HeLa cells assessed as cells with depolarized mitochondrial membrane at 10 nM after 24 hrs by JC-1 dye-based flow cytometric analysis (reference value: 5.7 %); assay type: functional
[26] = system: HUVEC; assay: Antivascular activity against HUVEC assessed as effect on segment length in preformed capillary like tube network at 10 nM incubated for 1 hr by imaging analysis; assay type: functional, cell-based; details: Homo sapiens; method in brief: as §2
[27] = system: Jurkat; assay: Potency index, ratio of CA-4 IC50 to compound IC50 for human Jurkat cells assessed as inhibition of cell growth; assay type: functional
[28] = system: HeLa; assay: Induction of apoptosis in human HeLa cells assessed as early apoptotic cells at 10 nM measured after 24 hrs by Annexin V-FITC/propidium iodide staining based flow cytometry (reference value: 2.1 %); assay type: functional
[29] = Cytotoxicity against mouse E0771 cells assessed as cell growth inhibition after 72 hrs by MTT assay; assay type: functional; details: EO771
[30] = system: Jurkat; assay: Antiproliferative activity against human Jurkat cells assessed as inhibition of cell growth; assay type: functional, cell-based; method in brief: as §1
[31] = Cytotoxicity against human PBL assessed as inhibition of cell growth; assay type: cell-based; details: peripheral blood lymphocytes (PBL); method in brief: as §6

For `CCOc1ccc2c(C(=O)c3cc(OC)c(OC)c(OC)c3)c(N)oc2c1`, the Activity [1] was 14.05%, the IC50 [2] was 0.31 nM and the Activity [3] was “Active”. For the same compound, the Activity [4] was “Active”, the IC50 [5] was 2.8 nM and the Activity [6] was 16.9%. For the same compound, the Activity [7] was “Active”, the Activity [8] was “Active” and the IC50 [9] was 2.7 nM. For the same compound, the Activity [10] was “Dose-dependent effect”, the IC50 [11] was 0.005 nM and the GI50 [12] was over 10000 nM. For the same compound, the Activity [13] was “Active”, the inhibition [14] was 86% and the viability at 0.01 µM [15] was 31.3%. The “Ratio IC50” value [16] was 2460, the GI50 [17] was over 10000 nM and the Activity [18] was “Dose-dependent effect”. For the same compound, the Activity [19] was “Active”, the Activity [20] was “Active” and the IC50 [21] was 370 nM. For the same compound, the Activity [22] was “Active”, the Activity [23] was “Active” and the Activity [24] was 23.53%. The Activity [25] was 24.3%, the Activity [26] was “Active” and the “Ratio IC50” value [27] was 3. The Activity [28] was 6.72%, the GI50 [29] was 15.6 nM and the IC50 [30] was 0.28 nM. The GI50 [31] was 8700 nM.
